Test results as given in publication PMC4806784 (Investigational new drugs, 2015).

Experiments:
[1] = tested on: phospho-Aurora B (pAurB) and phospho-histone H3 (pHH3); experiment: Immunohistochemistry of hair follicles and skin biopsies; assay type: in vivo, human; conditions: Panel 1 (MT), pre- and post-dose hair follicles and skin biopsies
In short: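 Plucked scalp hair follicles (from at least 15 hair shafts) and skin punch biopsies were taken pre-dose and on Cycle 1 Day 2, 4 (±1) h after the third oral BID Q12hr dose. Only Panel 1 monotherapy patients were sampled. Phospho-Aurora B and phospho-histone H3 were assessed by immunohistochemistry as change from baseline.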

[2] = tested on: AURKA, AURKB, BIRC5, PRC1, TACC3, DLGAP5 [DLG7], and NDC80 [KNTC2]; experiment: Gene expression PD biomarkers by quantitative RT-PCR on hair follicle RNA; assay type: in vivo, human; conditions: Panel 1 (MT), p < 0.05 unadjusted
Safety and tolerability = assay type: in vivo
[3] = Crossover from Panel 1 to Panel 2 (n = 4)
[4] = Panel 2: MK-5108 CT with docetaxel 60 mg/m^2 (n = 17)
[5] = Panel 2: MK-5108 CT with docetaxel (N = 17)

O=C(O)[C@]1(Cc2cccc(Nc3nccs3)n2)CC[C@@H](Oc2cccc(Cl)c2F)CC1 [MK-5108]
change from baseline in pHH3 and pAurB (IHC) [1]: no clear dose-related increases
genes (of seven) with significant dose-related changes in the expected direction [2]: 5 genes
Drug-related AEs by SOC: Blood and lymphatic system disorders (Safety and tolerability; Crossover (N = 4)): 2 (50.0) n (%)
Drug-related AEs by SOC: Gastrointestinal disorders (Safety and tolerability; Crossover (N = 4)): 1 (25.0) n (%)
Drug-related AEs by SOC: General disorders and administration site conditions (Safety and tolerability; Crossover (N = 4)): 2 (50.0) n (%)
Drug-related AEs by SOC: Infections and infestations (Safety and tolerability; Crossover (N = 4)): 0 (0.0) n (%)
Drug-related AEs by SOC: Investigations (Safety and tolerability; Crossover (N = 4)): 1 (25.0) n (%)
Drug-related AEs by SOC: Metabolism and nutrition disorders (Safety and tolerability; Crossover (N = 4)): 2 (50.0) n (%)
Drug-related AEs by SOC: Musculoskeletal and connective tissue disorders (Safety and tolerability; Crossover (N = 4)): 1 (25.0) n (%)
Drug-related AEs by SOC: Nervous system disorders (Safety and tolerability; Crossover (N = 4)): 1 (25.0) n (%)
Drug-related AEs by SOC: Respiratory, thoracic and mediastinal disorders (Safety and tolerability; Crossover (N = 4)): 1 (25.0) n (%)
Drug-related AEs by SOC: Skin and subcutaneous tissue disorders (Safety and tolerability; Crossover (N = 4)): 1 (25.0) n (%)
Drug-related AEs by SOC: Vascular disorders (Safety and tolerability; Crossover (N = 4)): 0 (0.0) n (%)
Patients with drug-related AEs, highest grade: Grade 1 (Safety and tolerability; Crossover (N = 4)): 1 (25.0) n (%)
Patients with drug-related AEs, highest grade: Grade 2 (Safety and tolerability; Crossover (N = 4)): 0 (0.0) n (%)
Patients with drug-related AEs, highest grade: Grade 3 (Safety and tolerability; Crossover (N = 4)): 1 (25.0) n (%)
Patients with drug-related AEs, highest grade: Grade 4 (Safety and tolerability; Crossover (N = 4)): 1 (25.0) n (%)
Patients with no drug-related AEs (Safety and tolerability; Crossover (N = 4)): 1 (25.0) n (%)
Patients with one or more drug-related AEs (Safety and tolerability; Crossover (N = 4)): 3 (75.0) n (%)
Death (Safety and tolerability; [3]): 0 n (%)
Discontinued treatment due to a drug-related AE (Safety and tolerability; [3]): 0 n (%)
Discontinued treatment due to a drug-related SAE (Safety and tolerability; [3]): 0 n (%)
Discontinued treatment due to an SAE (Safety and tolerability; [3]): 0 n (%)
Discontinued treatment due to any AE (Safety and tolerability; [3]): 0 n (%)
Patients with any AE (Safety and tolerability; [3]): 4 (100.0) n (%)
Patients with drug-related AE (Safety and tolerability; [3]): 3 (75.0) n (%)
Patients with no AE (Safety and tolerability; [3]): 0 n
Patients with serious AE (Safety and tolerability; [3]): 0 n (%)
Patients with serious drug-related AE (Safety and tolerability; [3]): 0 n (%)
MTD (Safety and tolerability; MK-5108 MT, doses up to 1800 mg Q12hr): not established
tolerability (Safety and tolerability; MT, doses up to 1800 mg Q12hr (3600 mg/day)): generally well tolerated
patients experiencing a DLT (Safety and tolerability; Panel 1 (MT)): no patients
patients with a Grade 3 or 4 drug-related AE (Safety and tolerability; Panel 1 (MT)): No patients
AEs (all grades and doses) by SOC: General disorders and administration site conditions (Safety and tolerability; Panel 1 (MT), 11/14): 78.6%
AEs (all grades and doses) by SOC: Gastrointestinal disorders (Safety and tolerability; Panel 1 (MT), 12/14): 85.7%
Drug-related AEs by SOC: Blood and lymphatic system disorders (Safety and tolerability; Panel 1: MK-5108 MT (N = 14)): 4 (28.6) n (%)
Drug-related AEs by SOC: Gastrointestinal disorders (Safety and tolerability; Panel 1: MK-5108 MT (N = 14)): 7 (50.0) n (%)
Drug-related AEs by SOC: General disorders and administration site conditions (Safety and tolerability; Panel 1: MK-5108 MT (N = 14)): 7 (50.0) n (%)
Drug-related AEs by SOC: Infections and infestations (Safety and tolerability; Panel 1: MK-5108 MT (N = 14)): 0 (0.0) n (%)
Drug-related AEs by SOC: Investigations (Safety and tolerability; Panel 1: MK-5108 MT (N = 14)): 2 (14.3) n (%)
Drug-related AEs by SOC: Metabolism and nutrition disorders (Safety and tolerability; Panel 1: MK-5108 MT (N = 14)): 2 (14.3) n (%)
Drug-related AEs by SOC: Musculoskeletal and connective tissue disorders (Safety and tolerability; Panel 1: MK-5108 MT (N = 14)): 1 (7.1) n (%)
Drug-related AEs by SOC: Nervous system disorders (Safety and tolerability; Panel 1: MK-5108 MT (N = 14)): 3 (21.4) n (%)
Drug-related AEs by SOC: Respiratory, thoracic and mediastinal disorders (Safety and tolerability; Panel 1: MK-5108 MT (N = 14)): 1 (7.1) n (%)
Drug-related AEs by SOC: Skin and subcutaneous tissue disorders (Safety and tolerability; Panel 1: MK-5108 MT (N = 14)): 1 (7.1) n (%)
Drug-related AEs by SOC: Vascular disorders (Safety and tolerability; Panel 1: MK-5108 MT (N = 14)): 0 (0.0) n (%)
Patients with drug-related AEs, highest grade: Grade 1 (Safety and tolerability; Panel 1: MK-5108 MT (N = 14)): 3 (21.4) n (%)
Patients with drug-related AEs, highest grade: Grade 2 (Safety and tolerability; Panel 1: MK-5108 MT (N = 14)): 5 (35.7) n (%)
Patients with drug-related AEs, highest grade: Grade 3 (Safety and tolerability; Panel 1: MK-5108 MT (N = 14)): 0 (0.0) n (%)
Patients with drug-related AEs, highest grade: Grade 4 (Safety and tolerability; Panel 1: MK-5108 MT (N = 14)): 0 (0.0) n (%)
Patients with no drug-related AEs (Safety and tolerability; Panel 1: MK-5108 MT (N = 14)): 6 (42.9) n (%)
Patients with one or more drug-related AEs (Safety and tolerability; Panel 1: MK-5108 MT (N = 14)): 8 (57.1) n (%)
Death (Safety and tolerability; Panel 1: MK-5108 MT (n = 14)): 1 (7.1) n (%)
Discontinued treatment due to a drug-related AE (Safety and tolerability; Panel 1: MK-5108 MT (n = 14)): 0 n (%)
Discontinued treatment due to a drug-related SAE (Safety and tolerability; Panel 1: MK-5108 MT (n = 14)): 0 n (%)
Discontinued treatment due to an SAE (Safety and tolerability; Panel 1: MK-5108 MT (n = 14)): 1 (7.1) n (%)
Discontinued treatment due to any AE (Safety and tolerability; Panel 1: MK-5108 MT (n = 14)): 2 (14.3) n (%)
Patients with any AE (Safety and tolerability; Panel 1: MK-5108 MT (n = 14)): 14 (100.0) n (%)
Patients with drug-related AE (Safety and tolerability; Panel 1: MK-5108 MT (n = 14)): 8 (57.1) n (%)
Patients with no AE (Safety and tolerability; Panel 1: MK-5108 MT (n = 14)): 0 n
Patients with serious AE (Safety and tolerability; Panel 1: MK-5108 MT (n = 14)): 4 (28.6) n (%)
Patients with serious drug-related AE (Safety and tolerability; Panel 1: MK-5108 MT (n = 14)): 0 n (%)
patients experiencing a DLT (Safety and tolerability; Panel 2 (CT), 100 mg Q12hr (200 mg/day), febrile neutropenia (Grade 3)): one patient
patients experiencing any DLTs (Safety and tolerability; Panel 2 (CT), 150 mg Q12hr, 6 patients): None
DLTs (Safety and tolerability; Panel 2 (CT), 225 mg Q12hr (450 mg/day), febrile neutropenia (Grade 4) and infection (Grade 3)): 2
AEs (all grades and doses) by SOC: Gastrointestinal disorders (Safety and tolerability; Panel 2 (CT), 12/17): 70.6%
AEs (all grades and doses) by SOC: Metabolism and nutrition disorders (Safety and tolerability; Panel 2 (CT), 12/17): 70.6%
AEs (all grades and doses) by SOC: Skin and subcutaneous tissue disorders (Safety and tolerability; Panel 2 (CT), 12/17): 70.6%
patients with a Grade 3 or 4 drug-related AE (Safety and tolerability; Panel 2 (CT), 12/17): 70.6%
AEs (all grades and doses) by SOC: Blood and lymphatic system disorders (Safety and tolerability; Panel 2 (CT), 15/17): 88.2%
AEs (all grades and doses) by SOC: General disorders and administration site conditions (Safety and tolerability; Panel 2 (CT), 15/17): 88.2%
Death (Safety and tolerability; [4]): 0 n (%)
Discontinued treatment due to a drug-related AE (Safety and tolerability; [4]): 1 (5.9) n (%)
Discontinued treatment due to a drug-related SAE (Safety and tolerability; [4]): 1 (5.9) n (%)
Discontinued treatment due to an SAE (Safety and tolerability; [4]): 2 (11.8) n (%)
Discontinued treatment due to any AE (Safety and tolerability; [4]): 2 (11.8) n (%)
Patients with any AE (Safety and tolerability; [4]): 17 (100.0) n (%)
Patients with drug-related AE (Safety and tolerability; [4]): 15 (88.2) n (%)
Patients with no AE (Safety and tolerability; [4]): 0 n
Patients with serious AE (Safety and tolerability; [4]): 9 (52.9) n (%)
Patients with serious drug-related AE (Safety and tolerability; [4]): 4 (23.5) n (%)
Drug-related AEs by SOC: Blood and lymphatic system disorders (Safety and tolerability; [5]): 14 (82.4) n (%)
Drug-related AEs by SOC: Gastrointestinal disorders (Safety and tolerability; [5]): 11 (64.7) n (%)
Drug-related AEs by SOC: General disorders and administration site conditions (Safety and tolerability; [5]): 11 (64.7) n (%)
Drug-related AEs by SOC: Infections and infestations (Safety and tolerability; [5]): 4 (23.5) n (%)
Drug-related AEs by SOC: Investigations (Safety and tolerability; [5]): 5 (29.4) n (%)
Drug-related AEs by SOC: Metabolism and nutrition disorders (Safety and tolerability; [5]): 9 (52.9) n (%)
Drug-related AEs by SOC: Musculoskeletal and connective tissue disorders (Safety and tolerability; [5]): 5 (29.4) n (%)
Drug-related AEs by SOC: Nervous system disorders (Safety and tolerability; [5]): 3 (17.6) n (%)
Drug-related AEs by SOC: Respiratory, thoracic and mediastinal disorders (Safety and tolerability; [5]): 5 (29.4) n (%)
Drug-related AEs by SOC: Skin and subcutaneous tissue disorders (Safety and tolerability; [5]): 8 (47.1) n (%)
Drug-related AEs by SOC: Vascular disorders (Safety and tolerability; [5]): 2 (11.8) n (%)
Patients with drug-related AEs, highest grade: Grade 1 (Safety and tolerability; [5]): 0 (0.0) n (%)
Patients with drug-related AEs, highest grade: Grade 2 (Safety and tolerability; [5]): 3 (17.6) n (%)
Patients with drug-related AEs, highest grade: Grade 3 (Safety and tolerability; [5]): 6 (35.3) n (%)
Patients with drug-related AEs, highest grade: Grade 4 (Safety and tolerability; [5]): 6 (35.3) n (%)
Patients with no drug-related AEs (Safety and tolerability; [5]): 2 (11.8) n (%)
Patients with one or more drug-related AEs (Safety and tolerability; [5]): 15 (88.2) n (%)
Drug-related AEs by SOC: Blood and lymphatic system disorders (Safety and tolerability; Total (N = 35)): 20 (57.1) n (%)
Drug-related AEs by SOC: Gastrointestinal disorders (Safety and tolerability; Total (N = 35)): 19 (54.3) n (%)
Drug-related AEs by SOC: General disorders and administration site conditions (Safety and tolerability; Total (N = 35)): 20 (57.1) n (%)
Drug-related AEs by SOC: Infections and infestations (Safety and tolerability; Total (N = 35)): 4 (11.4) n (%)
Drug-related AEs by SOC: Investigations (Safety and tolerability; Total (N = 35)): 8 (22.9) n (%)
Drug-related AEs by SOC: Metabolism and nutrition disorders (Safety and tolerability; Total (N = 35)): 13 (37.1) n (%)
Drug-related AEs by SOC: Musculoskeletal and connective tissue disorders (Safety and tolerability; Total (N = 35)): 7 (20.0) n (%)
Drug-related AEs by SOC: Nervous system disorders (Safety and tolerability; Total (N = 35)): 7 (20.0) n (%)
Drug-related AEs by SOC: Respiratory, thoracic and mediastinal disorders (Safety and tolerability; Total (N = 35)): 7 (20.0) n (%)
Drug-related AEs by SOC: Skin and subcutaneous tissue disorders (Safety and tolerability; Total (N = 35)): 10 (28.6) n (%)
Drug-related AEs by SOC: Vascular disorders (Safety and tolerability; Total (N = 35)): 2 (5.7) n (%)
Patients with drug-related AEs, highest grade: Grade 1 (Safety and tolerability; Total (N = 35)): 4 (11.4) n (%)
Patients with drug-related AEs, highest grade: Grade 2 (Safety and tolerability; Total (N = 35)): 8 (22.9) n (%)
Patients with drug-related AEs, highest grade: Grade 3 (Safety and tolerability; Total (N = 35)): 7 (20.0) n (%)
Patients with drug-related AEs, highest grade: Grade 4 (Safety and tolerability; Total (N = 35)): 7 (20.0) n (%)
Patients with no drug-related AEs (Safety and tolerability; Total (N = 35)): 9 (25.7) n (%)
Patients with one or more drug-related AEs (Safety and tolerability; Total (N = 35)): 26 (74.3) n (%)
